Results published in the array DNA melting data of Ke et al. (doi:10.1101/2024.01.08.574731).

How the values were obtained:
[1] = folding enthalpy; higher = less favourable; fluorescence melt of hairpins on a sequencing array, two-state fit; conditions: sodium 0.088 M
How it was run: (§1)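 On a sequenced MiSeq flow cell, library hairpins with annealed Cy3 and quencher oligos were imaged for Cy3 fluorescence in 2.5 °C steps up to 60 °C, in 50 mM Na-HEPES pH 8.0, 25 mM NaCl. Normalisation used pre-quench Cy3 and control constructs. Bootstrapped two-state fits gave melting temperature and folding enthalpy, combined by inverse variance across four replicates and with fitted temperatures raised by 9.35 °C to match UV melts.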

[2] = melting temperature; fluorescence melt of hairpins on a sequencing array, two-state fit, raised by 9.35 °C to match UV melts; conditions: sodium 0.088 M
How it was run: as §1

Sequence | folding enthalpy [1] [kcal/mol] | Tm [2] [°C]
GCCATCCCGAAAGGGGGC (((..(((....)))))) | -18.1 | 51.8
GCCATCCGAAAGGACGGC (((.(((....))).))) | -40.2 | 55.7
GCCATCGAAAGATCAGGC ((((((....)))..))) | -24.9 | 37.7
GCCATCGAAAGATCGGGC ((((((....)))..))) | -25.1 | 41.6
GCCATCGAAAGATCTGGC ((((((....)))..))) | -25.9 | 36.1
GCCATCGAAAGATGGGC ((((((....))).))) | -15.4 | 63.2
GCCATCGAAAGATGGGGC ((((((....)))..))) | -12.8 | 54.4
GCCATCGCGAAAGCGGGC (((..(((....)))))) | -17.4 | 53.9
GCCATCGGAAACGACGGC (((.(((....))).))) | -35.5 | 52.1
GCCATGCCGAAAGGCGGC (((..(((....)))))) | -18.6 | 59.2
GCCATGCGAAAGCAAGGC (((.(((....))).))) | -42.6 | 60.5
GCCATGCGAAAGCAGGC (((.(((....)))))) | -21.8 | 64.4
GCCATGCGAAAGCATTGC ((.((((....)))).)) | -21.2 | 54
GCCATGCGAAAGCCCGGC (((..((....))..))) | -22.9 | 43.1
GCCATGCGAAAGCCGGGC (((..((....))..))) | -26.1 | 55.3
GCCATGCGAAAGCGGGGC (((..((....))..))) | -35 | 65.3
GCCATGCGAAAGCTAGGC (((..((....))..))) | -27.3 | 62.2
GCCATGCGAAAGCTTCGC ((.(.((....)).).)) | -8.18 | 47.3
GCCATGGGAAACCACAGC ((..(((....)))..)) | -12.7 | 26.9
GCCATGGGAAACCATGAC (.(((((....))))).) | -19.5 | 41
GCCATGGGAAACCGTGGC ((((.((....)).)))) | -40.6 | 59
GCCATTCGAAAGAACGGC (((.(((....))).))) | -40.1 | 49.6
GCCCAACGAAAGTTTGGC (((.(((....))).))) | -28.1 | 50.2

Sequence | folding enthalpy [1] [kcal/mol] | Tm [2] [°C]
GCCCAAGCGAAAGCTGGC (((..(((....)))))) | -17.6 | 53.6
GCCCAAGGAAACTCGGGC ((((.((....)).)))) | -26.9 | 48.8
GCCCAAGGAAACTTGGAC (.(((((....))))).) | -19.6 | 38
GCCCACGAAAGTGCAGGC ((((((....)))..))) | -28.1 | 50.1
GCCCACGAAAGTGCTGGC ((((((....)))..))) | -18.9 | 47.4
GCCCACGAAAGTGGCGGC ((((((....)))..))) | -14 | 57.6
GCCCACGAAAGTGGTGGC ((((((....)))..))) | -13.8 | 55.4
GCCCACGGAAACACGGGC ((((..(....)..)))) | -24.4 | 46.5
GCCCACGGAAACGCGGAC (.((.((....)).)).) | -18.4 | 32.8
GCCCAGCGAAAGCAAGGC (((..((....))..))) | -18.5 | 56.9
GCCCAGCGAAAGCCCGGC (((..((....))..))) | -15.6 | 47.1
GCCCAGCGAAAGCGAGGC (((..((....))..))) | -20.6 | 62.7
GCCCAGCGAAAGCGGAGC ((.(.((....)).).)) | -12.7 | 53.1
GCCCAGCGAAAGCTTCGC ((..(((....)))..)) | -6.41 | 40.3
GCCCAGGCGAAAGCCGGC (((..(((....)))))) | -10.1 | 62
GCCCAGGGAAACCCGGGC ((((.((....)).)))) | -37.4 | 57.8
GCCCAGGGAAACCTGGAC (.(((((....))))).) | -13.4 | 49.4
GCCCAGGGAAACTTGGGC (((((.(....).))))) | -36.8 | 56.5
GCCCATCCGAAAGGAGGC (((..(((....)))))) | -14.3 | 44.5
GCCCATCGAAAGATCGGC (((.(((....))).))) | -33.6 | 44.5
GCCCATGGAAACACGGGC ((((.((....)).)))) | -43 | 49.4
GCCCATGGAAACATAGGC (((.(((....))).))) | -28.1 | 38.3
